Holding throughout (format): functional
Test [1] concerns Escherichia coli. Briefly: Antibacterial activity against Escherichia coli K12 containing deletion deltaphoB mutant assessed as cell count in stationary phase at 100 ug/ml after 5 hrs. In short, it runs like this: (§1)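 Deletion mutants were made by the Datsenko–Wanner method. Log-phase or stationary-phase cultures were exposed to ampicillin at 100 μg/ml. CFU/ml was determined at the start and after 5, 24 and 72 h of exposure.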

The subject of test [2] is Escherichia coli. In words: Antibacterial activity against Escherichia coli K12 PhoU wild type W3110 at 25 ug/ml after 48 hrs by disc diffusion method. In short, it runs like this:
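Kirby-Bauer disc assay. Log-phase LB broth culture (10⁸ bacteria) was spread on LB agar for confluent growth. 7 mm nitrocellulose discs soaked in antibiotic solution at the listed concentration were placed on the agar. Inhibition zone diameter (mm) was measured after 48 h at 37°C.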
A general note: Agar diffusion results depend on both activity and mobility in agar.

For test [3], the system named is Escherichia coli. In words: Antibacterial activity against Escherichia coli K12 PhoU wild type W3110 assessed as cell count in stationary phase at 100 ug/ml after 10 days. In short, it runs like this: (§2)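 Log-phase or stationary-phase cultures exposed to ampicillin 100 μg/ml in MOPS minimal medium (pH 5.0) at 37°C without shaking, for 5 h up to 10 days. Aliquots were taken at each time point, washed in saline and plated on LB plates for viable CFU/ml.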

Test [4] concerns Escherichia coli. Briefly: Antibacterial activity against Escherichia coli K12 mutant JHU313 containing plasmid vector at 100 ug/ml after 48 hrs by disc diffusion method. In short, it runs like this: (§3)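 Kirby-Bauer disc assay: log-phase LB culture was spread on LB agar for confluent growth. 7-mm nitrocellulose discs were soaked in antibiotic at the listed concentration and placed on the agar. After 48 h at 37°C, the diameter of the inhibition zone was measured in mm.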

Test [5] has as its system Escherichia coli. Briefly: Antibacterial activity against Escherichia coli K12 PhoU wild type W3110 assessed as cell count in log phase at 100 ug/ml after 3 days. Summed up:
as §2

Test [6] relates to Escherichia coli. In words: Antibacterial activity against Escherichia coli K12 containing deletion deltahipA mutant assessed as cell count in stationary phase at 100 ug/ml after 5 hrs. Summed up: as §1
Test [7] relates to Escherichia coli. In words: Antibacterial activity against Escherichia coli K12 PhoU wild type W3110 at 100 ug/ml after 48 hrs by disc diffusion method. Summed up: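 Kirby-Bauer disc assay. Log-phase LB culture (10⁸ bacteria) was spread for confluent growth on LB agar. 7 mm nitrocellulose discs soaked in antibiotic at the listed concentrations were laid on the agar. Inhibition zone diameter (mm) was measured after 48 h at 37°C.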

Test [8] concerns Escherichia coli. In words: Antibacterial activity against Escherichia coli K12 mutant JHU313 containing plasmid PhoU at 6 ug/ml after 48 hrs by disc diffusion method. Summed up: as §3
The subject of test [9] is Escherichia coli. In words: Antibacterial activity against Escherichia coli K12 containing deletion deltaphoU mutant assessed as cell count in log phase at 3 ug/ml after 10 days. Summed up: (§4)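 Log-phase or stationary-phase cultures of the ΔphoU deletion mutant (Datsenko–Wanner construction) were exposed to norfloxacin 3 μg/ml in MOPS minimal medium, pH 5.0, at 37°C without shaking, for up to 10 days. Sampled aliquots were washed in saline and plated on LB agar for CFU/ml.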

For test [10], the system named is Escherichia coli. In words: Antibacterial activity against Escherichia coli K12 mutant JHU313 containing plasmid vector at 0.5 ug/ml after 48 hrs by disc diffusion method. In short, it runs like this:
as §3

The subject of test [11] is Escherichia coli. In words: Antibacterial activity against Escherichia coli K12 containing PhoU mutant assessed as cell count in stationary phase at 3 ug/ml after 10 days. Summed up:
(§5)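 Log-phase or stationary-phase cultures were exposed to ampicillin (100 μg/ml) or norfloxacin (3 μg/ml) in MOPS minimal medium, pH 5.0, at 37°C without shaking, for 5 h to 10 days. Aliquots were saline-washed and plated on LB for CFU/ml.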

The test system of test [12] is Escherichia coli. Briefly: Antibacterial activity against Escherichia coli K12 PhoU wild type W3110 assessed as cell count in log phase at 3 ug/ml after 5 days. In short, it runs like this:
as §5

The test system of test [13] is Escherichia coli. In words: Antibacterial activity against Escherichia coli K12 containing PhoU mutant assessed as cell count in stationary phase at 3 ug/ml after 1 day. Summed up: as §5
Test [14] concerns Escherichia coli. In words: Antibacterial activity against Escherichia coli K12 containing deletion deltaphoU mutant assessed as cell count in log phase at 3 ug/ml after 1 day. In short, it runs like this: as §4

`CC1(C)S[C@@H]2[C@H](NC(=O)[C@H](N)c3ccccc3)C(=O)N2[C@H]1C(=O)O` [AMPICILLIN]: the CFU in [1] is 4 10^9/ml; in test [3] it was 2 10^5/ml; in [5], 0 mL⁻¹; in [6] it was 6 10^9/ml. Moreover, the inhibition zone (IZ) in test [2] was determined as 28 mm; in test [4], 45 mm; in test [7] it was 35 mm; in test [8], 32 mm.
In the case of `CCn1cc(C(=O)O)c(=O)c2cc(F)c(N3CCNCC3)cc21` [NORFLOXACIN], the CFU in test [9] was 0 mL⁻¹; in test [11] it was 0 mL⁻¹; in [12] it was 7 10^2/ml; in [13], 4.5 10^7/ml; in test [14], 1 10^6/ml. In test [10], the inhibition zone (IZ) amounted to 35 mm.
